Entries after “also recorded” stand apart in the source; their conditions may differ.
Tests used:
ARPE-19 cells [1] = assay: Pyknotic nuclei counting; assay type: cell-based, human; conditions: 600 μM H2O2, 16 hours, Hoechst stain
Method in brief: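 ARPE-19 cells were serum-starved, then treated with 600 μM H₂O₂ and test peptide together for 16 h. Cells were fixed in methanol (15 min, RT) and stained with 5 μM Hoechst in PBS (15 min, RT). Five random fields per well were imaged, and pyknotic nuclei were counted as a percentage of total cells.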

ARPE-19 cells [2] = assay: Cell viability; assay type: cell-based, human
Method in brief: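 ARPE-19 cells (passages 27–40; DMEM/F-12, 10% FBS, 37°C, 5% CO₂) were plated at 2 × 10⁴ cells/well and grown to confluence (72 h). After 8 h starvation in 0.5% serum, cells received increasing H₂O₂ plus TNF-α (10 ng/mL), with or without test peptide, for 16 h. Relative live-cell numbers came from intracellular ATP luminescence; each point is the mean of duplicate wells.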

[3] = system: LTB4 (5-LOX activity) in primary pig RPE cells; assay: Leukotriene B4 ELISA, primary pig RPE medium; assay type: cell-based; conditions: 125 μM or 250 μM H2O2/TNF-α
Method in brief: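 Primary pig RPE cultures received H₂O₂ with TNF-α and test peptide. Medium was collected per well, spun briefly at low speed, and 50 μL was assayed by competitive LTB₄ enzyme immunoassay. Concentration came from an LTB₄ standard curve and was normalized to cell number per well. Duplicate wells per condition, each well measured in triplicate; experiment run twice.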

ARPE-19 cells [4] = assay: Cell death; assay type: cell-based, human
Method in brief: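 ARPE-19 cells (passages 27–40) grown in DMEM/F-12 with 10% FBS at 37°C, 5% CO₂, plated at 2 × 10⁴ cells/well (96-well) and cultured to confluency (72 h). Serum-starved 8 h in 0.5% serum, then exposed 16 h to H₂O₂ (600 μM for scrambled-control comparison) plus TNF-α (10 ng/mL) with test peptides. Dead-cell protease activity read by CytoTox-Glo; duplicate wells ± SD.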

primary pig RPE cells [5] = assay: Cell death; assay type: cell-based; conditions: for Cell death under oxidative stress: pig RPE
Method in brief: (§1)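 Primary pig RPE cultures plated at 2 × 10⁴ cells/well (96-well) and grown to confluence (72 h), then exposed to H₂O₂ with TNF-α (10 ng/mL) and test peptide for the indicated time. Live cells were measured as intracellular ATP luminescence (CellTiter-Glo) and dead cells as dead-cell protease luminescence (CytoTox-Glo), with lysis reagent added for total-cell signal. Relative cell numbers are from duplicate wells.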

[6] = system: LTB4 (5-LOX activity) in ARPE-19 cells; assay: Leukotriene B4 ELISA, ARPE-19 medium; assay type: cell-based, human
human recombinant 5-LOX = assay: Peptide-affinity chromatography, human recombinant 5-LOX; assay type: binding; conditions: 0.1 M sodium phosphate, 0.1% NP-40, Western blot
Method in brief: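 Human recombinant 5-LOX (300 ng) was incubated with P1-peptide agarose (0.4 nmol) in 0.1 M sodium phosphate and 0.1% NP-40 containing 25–250 mM NaCl, with gentle rotation at 4°C (1.5 h per general method). Agarose without peptide at 50 mM NaCl served as control resin. After extensive washes, bound protein was eluted in SDS-PAGE sample buffer and detected by anti-5-LOX Western blot (1:10,000) with chemiluminescence on film.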

PEDF = conditions: peptides from Leu159-Met325 of PEDF-R; cited from earlier work
primary pig RPE cells [7] = assay: Cell viability; assay type: cell-based
Method in brief: as §1

In the case of “P1: L4-derived peptide containing residues Thr^210-Leu^249 of human PEDF-R (TSIQFNLRNLYRLSKALFPPEPLVLREMCKQGYRDGLRFL; UniProt Q96AD5 210-249, looked up, fragment)”, the Pyknotic nuclei level (ARPE-19 cells [1]) is reported as “resulted in a decrease of pyknotic nuclei level”, the “Protective effect against H2O2” value (ARPE-19 cells [2]; 600 μM H2O2 plus TNF-α (10 ng/mL), preliminary, data not shown) is reported as “had protective effects against 600 μM H2O2” and the “Cell viability under oxidative stress” value (ARPE-19 cells [2]; H2O2/TNF-α, ATP live cell biomarker, duplicate wells) is reported as “promoted cell viability; also recorded: increased the ARPE-19 cell viability”. For the same substance, the “LTB4 level under oxidative stress” value [3] was “decreased LTB4 levels in primary pig RPE cells treated at 125 μM or 250 μM H2O2/TNF-α in a concentration-dependent fashion”, the “Number of dead cells under oxidative stress” value (ARPE-19 cells [4]; H2O2 (600 μM for SCR comparison), dead cell protease activity) was “decreased cell death of RPE cells undergoing oxidative stress; also recorded: decreased the number of dead cells under oxidative stress in a concentration-dependent fashion” and the “Protection from oxidative stress-induced cell death (summary)” value (ARPE-19 cells [4]; H2O2/TNF-α) was “protected ARPE-19 and pig primary RPE cells from oxidative stress–induced cell death in a specific and concentration-dependent fashion”. The “Cell death under oxidative stress” value (primary pig RPE cells [5]; 125 μM H2O2) was “decreased death at 125 μM H2O2”, the “Cell death under oxidative stress” value (primary pig RPE cells [5]; 250 μM H2O2) was “decreased cell death at 250 μM H2O2” and the “Protection from oxidative stress-induced cell death (summary)” value (primary pig RPE cells [5]; pig primary RPE, H2O2/TNF-α) was “protected ARPE-19 and pig primary RPE cells from oxidative stress–induced cell death in a specific and concentration-dependent fashion”. For the same substance, the “LTB4 level under oxidative stress” value ([6]; 600 μM H2O2/TNF-α, 20 nM P1) was “decreased LTB4 to basal levels”, the “LTB4 level under oxidative stress” value ([6]; 750 μM H2O2/TNF-α) was “only partially diminished LTB4” and the “Binding of 5-LOX to P1 at 250 mM NaCl” value (human recombinant 5-LOX; 250 mM NaCl) was “completely abolished”. The “Binding of 5-LOX to P1 with increasing ionic strength” value (human recombinant 5-LOX; 25-250 mM NaCl) was “with increasing ionic strength the binding decreased”, the PEDF-binding affinity (PEDF) was “retain the PEDF-binding affinity of PEDF-R” and the “Cell viability under oxidative stress” value (primary pig RPE cells [7]; 125 μM H2O2) was “increased pig RPE cell viability”. The “Cell numbers (viability) under oxidative stress” value (primary pig RPE cells [7]; 250 μM H2O2) was “did not increase the cell numbers”.

— publication PMC5033602 (Investigative Ophthalmology & Visual Science, 2016)
